Here are results for 26 compounds from ChEMBL document CHEMBL3393047, “Pyridine and pyridinone-based factor XIa inhibitors” (Bioorg Med Chem Lett, 2015).

Each structure is given as a SMILES string.

One assay has as its target Coagulation factor XI (Homo sapiens, UniProt P03951). Nature of the assay: Inhibition of human coagulation factor 11a after 10 to 120 mins.
The test system of another assay is Plasma. Description: Anticoagulant activity in human plasma assessed as concentration required to double the activated partial thromboplastin time. The class given is functional. The essentials:
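In vitro clotting assay run in human plasma; activity read out as the activated partial thromboplastin time, and the value reported as EC2x, the concentration that doubles aPTT.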

Assay [1] is described as follows: Inhibition of human chymotrypsin. The essentials: (§1)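 Ki determined against purified human enzymes (selectivity panel of serine proteases).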
The target in a further assay is Coagulation factor IX (Homo sapiens, UniProt P00740). Nature of the assay: Inhibition of human coagulation factor 9a. The method in brief: as §1
Coagulation factor IX, sequence (P00740 47-191 limits assumed): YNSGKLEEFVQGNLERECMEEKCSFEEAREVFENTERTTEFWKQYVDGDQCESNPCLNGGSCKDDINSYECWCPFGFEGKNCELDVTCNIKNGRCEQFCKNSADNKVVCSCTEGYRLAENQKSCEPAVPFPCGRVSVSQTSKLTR
Coagulation factor IX, sequence (P00740 227-461 limits assumed): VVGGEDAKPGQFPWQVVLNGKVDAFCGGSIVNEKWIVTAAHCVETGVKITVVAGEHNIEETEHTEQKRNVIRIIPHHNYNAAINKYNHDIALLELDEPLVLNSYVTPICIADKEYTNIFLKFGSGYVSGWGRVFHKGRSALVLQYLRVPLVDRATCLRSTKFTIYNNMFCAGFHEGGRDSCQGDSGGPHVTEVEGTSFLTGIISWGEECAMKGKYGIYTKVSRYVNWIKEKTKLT
The next assay addresses T1, Coagulation factor VII (Homo sapiens, UniProt P08709).
T1 sequence (P08709 whole entry): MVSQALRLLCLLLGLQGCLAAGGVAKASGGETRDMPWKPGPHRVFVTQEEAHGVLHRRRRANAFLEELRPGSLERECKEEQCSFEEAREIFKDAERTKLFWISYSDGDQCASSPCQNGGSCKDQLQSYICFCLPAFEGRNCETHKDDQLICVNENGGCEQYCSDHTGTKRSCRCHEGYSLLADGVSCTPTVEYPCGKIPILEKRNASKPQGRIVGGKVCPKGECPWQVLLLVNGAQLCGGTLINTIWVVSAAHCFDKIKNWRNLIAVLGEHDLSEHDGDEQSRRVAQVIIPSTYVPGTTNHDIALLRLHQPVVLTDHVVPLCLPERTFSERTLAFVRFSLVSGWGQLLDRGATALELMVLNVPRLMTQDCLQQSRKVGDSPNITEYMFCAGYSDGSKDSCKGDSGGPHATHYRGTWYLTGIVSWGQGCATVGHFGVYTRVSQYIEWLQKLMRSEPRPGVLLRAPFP
Nature of the assay: Inhibition of human coagulation factor 7a. The essentials:
as §1

In assay [2] the target is Tissue-type plasminogen activator (Homo sapiens, UniProt P00750). Nature of the assay: Inhibition of human TPA. The essentials:
as §1

The target in the next assay is Trypsin (Homo sapiens, UniProt P07477+P07478+P35030). Description: Inhibition of human trypsin. The class given is protein assay. The essentials:
as §1

Another assay concerns the target Prothrombin (Homo sapiens, UniProt P00734). Nature of the assay: Inhibition of human thrombin. The essentials:
as §1

The target in assay [3] is Vitamin K-dependent protein C (Homo sapiens, UniProt P04070). Description: Inhibition of human activated protein C. The method in brief: as §1
Vitamin K-dependent protein C, sequence (P04070 43-197 limits assumed): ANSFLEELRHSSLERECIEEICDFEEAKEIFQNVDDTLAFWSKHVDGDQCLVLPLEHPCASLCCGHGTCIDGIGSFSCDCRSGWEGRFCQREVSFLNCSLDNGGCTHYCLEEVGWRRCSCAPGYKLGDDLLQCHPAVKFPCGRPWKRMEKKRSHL
Vitamin K-dependent protein C, sequence (P04070 212-461 limits assumed): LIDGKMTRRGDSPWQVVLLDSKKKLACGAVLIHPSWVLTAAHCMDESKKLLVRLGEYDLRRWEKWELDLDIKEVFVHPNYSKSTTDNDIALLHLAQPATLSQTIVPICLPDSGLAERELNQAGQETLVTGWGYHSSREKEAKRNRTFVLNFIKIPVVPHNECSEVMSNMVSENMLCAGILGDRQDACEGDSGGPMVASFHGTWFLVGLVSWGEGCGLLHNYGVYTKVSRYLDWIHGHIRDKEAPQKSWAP
The target of the next assay is Coagulation factor X (Homo sapiens, UniProt P00742). Description: Inhibition of human coagulation factor 10a. The essentials: as §1
Coagulation factor X, sequence (P00742 41-179 limits assumed): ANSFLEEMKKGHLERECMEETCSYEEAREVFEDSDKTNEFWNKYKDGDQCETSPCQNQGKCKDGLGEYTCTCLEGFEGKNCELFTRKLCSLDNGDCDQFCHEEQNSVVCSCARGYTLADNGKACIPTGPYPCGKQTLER
Coagulation factor X, sequence (P00742 235-488 limits assumed): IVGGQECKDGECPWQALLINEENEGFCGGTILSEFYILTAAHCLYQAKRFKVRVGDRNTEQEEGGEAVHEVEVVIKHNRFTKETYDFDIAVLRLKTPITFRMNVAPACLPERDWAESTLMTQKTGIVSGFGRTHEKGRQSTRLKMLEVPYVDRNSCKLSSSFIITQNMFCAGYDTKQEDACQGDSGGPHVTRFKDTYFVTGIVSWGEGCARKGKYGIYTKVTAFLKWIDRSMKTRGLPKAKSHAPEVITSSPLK
For assay [4], the target named is Urokinase-type plasminogen activator (Homo sapiens, UniProt P00749). Nature of the assay: Inhibition of human urokinase. The method in brief: as §1
The target of another assay is Plasma kallikrein (Homo sapiens, UniProt P03952). Nature of the assay: Inhibition of human plasma kallikrein. The essentials: as §1
Plasma kallikrein, sequence (P03952 20-390 limits assumed): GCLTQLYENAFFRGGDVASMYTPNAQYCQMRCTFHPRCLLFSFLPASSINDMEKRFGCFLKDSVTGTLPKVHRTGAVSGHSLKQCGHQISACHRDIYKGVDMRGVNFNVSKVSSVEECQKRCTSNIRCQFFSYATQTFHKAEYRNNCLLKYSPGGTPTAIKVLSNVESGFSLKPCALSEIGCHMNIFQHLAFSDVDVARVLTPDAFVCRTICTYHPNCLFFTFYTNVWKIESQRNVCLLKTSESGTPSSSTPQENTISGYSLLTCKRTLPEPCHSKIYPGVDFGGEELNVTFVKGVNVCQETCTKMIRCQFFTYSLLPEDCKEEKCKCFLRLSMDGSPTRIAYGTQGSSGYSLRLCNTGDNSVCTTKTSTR
Plasma kallikrein, sequence (P03952 391-638 limits assumed): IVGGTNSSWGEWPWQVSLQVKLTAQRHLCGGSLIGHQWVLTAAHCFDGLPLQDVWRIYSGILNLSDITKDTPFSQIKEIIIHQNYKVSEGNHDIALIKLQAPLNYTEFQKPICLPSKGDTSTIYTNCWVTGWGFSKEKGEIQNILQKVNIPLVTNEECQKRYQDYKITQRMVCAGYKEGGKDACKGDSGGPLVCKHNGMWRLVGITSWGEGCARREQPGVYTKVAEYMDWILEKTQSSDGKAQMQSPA
The next assay concerns the target Plasminogen (Homo sapiens, UniProt P00747). Nature of the assay: Inhibition of human plasmin. The essentials: as §1

Coagulation factor XI, sequence (P03951 19-387 limits assumed): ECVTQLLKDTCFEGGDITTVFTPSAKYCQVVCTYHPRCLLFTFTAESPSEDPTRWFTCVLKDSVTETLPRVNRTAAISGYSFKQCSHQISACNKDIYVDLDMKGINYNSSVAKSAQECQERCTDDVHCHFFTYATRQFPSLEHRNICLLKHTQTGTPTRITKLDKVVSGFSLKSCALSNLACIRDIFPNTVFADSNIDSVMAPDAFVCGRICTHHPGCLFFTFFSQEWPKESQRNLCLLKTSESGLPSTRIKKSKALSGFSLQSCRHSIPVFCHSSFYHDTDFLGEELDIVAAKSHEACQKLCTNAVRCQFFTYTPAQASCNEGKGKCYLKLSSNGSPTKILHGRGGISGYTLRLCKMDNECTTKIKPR
Coagulation factor XI, sequence (P03951 388-625 limits assumed): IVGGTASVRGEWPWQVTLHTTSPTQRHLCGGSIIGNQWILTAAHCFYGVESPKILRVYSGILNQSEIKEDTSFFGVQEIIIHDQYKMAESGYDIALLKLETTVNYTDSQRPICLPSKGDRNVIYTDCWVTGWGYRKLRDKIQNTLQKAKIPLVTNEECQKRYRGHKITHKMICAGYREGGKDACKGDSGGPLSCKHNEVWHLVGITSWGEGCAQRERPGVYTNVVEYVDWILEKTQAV
Tissue-type plasminogen activator, sequence (P00750 whole entry): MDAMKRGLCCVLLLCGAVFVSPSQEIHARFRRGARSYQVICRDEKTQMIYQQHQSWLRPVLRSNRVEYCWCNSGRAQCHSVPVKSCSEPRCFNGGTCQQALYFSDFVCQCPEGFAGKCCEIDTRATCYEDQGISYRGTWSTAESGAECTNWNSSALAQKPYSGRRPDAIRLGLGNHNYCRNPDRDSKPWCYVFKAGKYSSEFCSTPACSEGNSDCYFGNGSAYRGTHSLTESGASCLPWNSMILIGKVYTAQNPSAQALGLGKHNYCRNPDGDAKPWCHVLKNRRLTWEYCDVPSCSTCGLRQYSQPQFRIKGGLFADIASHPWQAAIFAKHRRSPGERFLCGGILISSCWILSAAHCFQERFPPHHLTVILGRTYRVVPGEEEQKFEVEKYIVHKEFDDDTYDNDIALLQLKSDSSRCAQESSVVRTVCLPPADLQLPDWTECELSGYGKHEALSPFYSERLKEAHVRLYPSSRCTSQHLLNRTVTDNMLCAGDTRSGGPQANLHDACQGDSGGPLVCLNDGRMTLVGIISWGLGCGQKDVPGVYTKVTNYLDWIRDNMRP
Plasminogen, sequence (P00747 97-580 limits assumed): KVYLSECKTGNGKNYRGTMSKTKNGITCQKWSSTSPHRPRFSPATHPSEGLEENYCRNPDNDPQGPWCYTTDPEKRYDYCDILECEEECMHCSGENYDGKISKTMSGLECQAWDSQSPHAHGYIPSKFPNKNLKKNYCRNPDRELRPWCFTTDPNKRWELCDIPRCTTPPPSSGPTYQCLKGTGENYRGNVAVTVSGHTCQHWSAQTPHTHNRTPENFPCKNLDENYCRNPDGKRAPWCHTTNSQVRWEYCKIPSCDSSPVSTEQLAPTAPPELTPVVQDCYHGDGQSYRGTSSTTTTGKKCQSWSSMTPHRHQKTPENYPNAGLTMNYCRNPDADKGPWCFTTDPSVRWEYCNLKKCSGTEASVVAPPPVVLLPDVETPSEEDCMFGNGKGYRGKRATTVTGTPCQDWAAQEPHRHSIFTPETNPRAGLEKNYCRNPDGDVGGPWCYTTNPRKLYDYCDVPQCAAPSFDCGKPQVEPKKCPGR
Plasminogen, sequence (P00747 581-810 limits assumed): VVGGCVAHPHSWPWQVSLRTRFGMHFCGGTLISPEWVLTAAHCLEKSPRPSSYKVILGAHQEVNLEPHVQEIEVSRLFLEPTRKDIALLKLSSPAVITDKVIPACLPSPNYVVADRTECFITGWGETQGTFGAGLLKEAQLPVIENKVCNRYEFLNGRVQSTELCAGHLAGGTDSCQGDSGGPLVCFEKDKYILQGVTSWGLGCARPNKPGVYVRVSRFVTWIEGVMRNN

For orientation: Ki means a dissociation constant, usually derived from enzyme kinetics or from competition with a known ligand. A higher Ki goes with weaker binding. The compound `NC[C@H]1CC[C@H](C(=O)NC(Cc2ccccc2)c2cncc(-c3ccccc3)c2)CC1` (mixture of isomers) came in with a Ki at Coagulation factor XI of 330 nM. Compound `NC[C@H]1CC[C@H](C(=O)NC(Cc2ccccc2)c2cc(-c3ccccc3)ncn2)CC1` (mixture of isomers) showed a Ki at Coagulation factor XI of 331 nM. `NC[C@H]1CC[C@H](C(=O)NC(Cc2ccccc2)c2cc(-c3ccccc3)c(F)cn2)CC1` (mixture of isomers): affinity on Coagulation factor XI was put at a Ki of 433 nM.

On to `NC[C@H]1CC[C@H](C(=O)NC(Cc2ccccc2)c2cccc(-c3ccccc3)c2)CC1` (mixture of isomers), for which the Ki at Coagulation factor XI turned out to be 936 nM.

On Coagulation factor XI, `NC[C@H]1CC[C@H](C(=O)NC(Cc2ccccc2)c2cc[n+]([O-])c(-c3ccccc3)c2)CC1` (mixture of isomers) came in with a Ki of 2530 nM.

On to `NC[C@H]1CC[C@H](C(=O)NC(Cc2ccccc2)c2cccc(-c3ccc4c(N)n[nH]c4c3)c2)CC1` (mixture of isomers), for which the 2aPTT in the assay on Plasma is more than 40 µM. Moreover, the affinity on Coagulation factor XI, expressed as Ki, was 42 nM. `NC[C@H]1CC[C@H](C(=O)NC(Cc2ccccc2)c2cc(-c3ccccc3)c[n+]([O-])c2)CC1` (mixture of isomers) yielded a Ki at Coagulation factor XI of 1060 nM. Take `NC[C@H]1CC[C@H](C(=O)NC(Cc2ccccc2)c2cccc(-c3ccccc3)n2)CC1` (mixture of isomers): at Coagulation factor XI, the Ki was determined as 30200 nM. For `NC[C@H]1CC[C@H](C(=O)N[C@@H](Cc2ccccc2)c2nccc(-c3ccccc3)n2)CC1`, the Ki on Coagulation factor XI was found to be 11400 nM. As to `Cn1c(C(Cc2ccccc2)NC(=O)[C@H]2CC[C@H](CN)CC2)cc(-c2ccccc2)cc1=O` (mixture of isomers), the Ki at Coagulation factor XI came out at 479 nM. `COc1cc(-c2ccccc2)cc(C(Cc2ccccc2)NC(=O)[C@H]2CC[C@H](CN)CC2)n1` (mixture of isomers): the Ki at Coagulation factor XI was found to be 949 nM. On Coagulation factor XI, `CNc1cc(-c2ccccc2)cc(C(Cc2ccccc2)NC(=O)[C@H]2CC[C@H](CN)CC2)n1` (mixture of isomers) showed a Ki of 860 nM. Still for that read-out and setting: with `NC[C@H]1CC[C@H](C(=O)NC(Cc2ccccc2)c2cc(-c3ccccc3)cc(O)n2)CC1` (mixture of isomers) the figure was 113 nM. On to `NC[C@H]1CC[C@H](C(=O)N[C@@H](Cc2ccccc2)c2nc(-c3ccc4c(N)n[nH]c4c3)c[nH]2)CC1`, for which, in the assay with Plasma, the 2aPTT was 3 µM. On Coagulation factor XI, this compound displayed a Ki of 3.2 nM. In the case of `NC[C@H]1CC[C@H](C(=O)NC(Cc2ccccc2)c2cc(-c3ccc4c(N)n[nH]c4c3)cc(=O)[nH]2)CC1` (mixture of isomers), in the assay on Plasma, the 2aPTT came to 2.5 µM. On Coagulation factor XI, this compound gave a Ki of 3.7 nM. At Coagulation factor XI, `NC[C@H]1CC[C@H](C(=O)N[C@H](Cc2ccccc2)c2cc(-c3ccc4c(N)n[nH]c4c3)ccn2)CC1` displayed a Ki of 1070 nM. `NC[C@H]1CC[C@H](C(=O)NC(Cc2ccccc2)c2cc(-c3ccccc3)cc(Cl)n2)CC1` (mixture of isomers) yielded an inhibitory constant (Ki) at Coagulation factor XI of 206 nM. In turn, `NC[C@H]1CC[C@H](C(=O)NC(Cc2ccccc2)c2cc(-c3ccccc3)cc(N)n2)CC1` (mixture of isomers) had a Ki at Coagulation factor XI of 227 nM. On Coagulation factor XI, `NC[C@H]1CC[C@H](C(=O)NC(Cc2ccccc2)c2cc(-c3ccccc3)ccn2)CC1` (mixture of isomers) returned an inhibition constant Ki of 377 nM. In the case of `NC[C@H]1CC[C@H](C(=O)NC(Cc2ccccc2)c2cc(-c3ccc4c(N)n[nH]c4c3)ccn2)CC1` (mixture of isomers), the 2aPTT in the assay with Plasma stood at 6 µM. The Ki on Coagulation factor XI turned out to be 13 nM. As for `NC[C@H]1CC[C@H](C(=O)NC(Cc2ccccc2)c2cc(-c3ccccc3)cc[n+]2[O-])CC1` (mixture of isomers), the affinity on Coagulation factor XI, expressed as Ki, was 1690 nM.

Take `NC[C@H]1CC[C@H](C(=O)N[C@@H](Cc2ccccc2)c2cccc(-c3ccc4c(N)n[nH]c4c3)c2)CC1`: the 2aPTT in the assay with Plasma was determined as 37 µM. Moreover, the Ki on Coagulation factor XI turned out to be 21 nM.

As for `NC[C@H]1CC[C@H](C(=O)N[C@@H](Cc2ccccc2)c2cc(-c3ccc4c(N)n[nH]c4c3)ccn2)CC1`, the 2aPTT in the assay on Plasma came out at 4.5 µM. Moreover, the Ki in assay [1] is more than 20800 nM; at Coagulation factor IX, more than 34900 nM; at Coagulation factor VII, more than 10900 nM; in assay [2] it was more than 21900 nM; on Trypsin, 64 nM; on Prothrombin it was more than 12600 nM. Besides, the Ki in [3] is more than 21400 nM; at Coagulation factor XI, 8.4 nM; at Coagulation factor X it was more than 9000 nM; in [4], more than 14100 nM; on Plasma kallikrein it was 24 nM; on Plasminogen, more than 22100 nM. Compound `NC[C@H]1CC[C@H](C(=O)N[C@H](Cc2ccccc2)c2cccc(-c3ccc4c(N)n[nH]c4c3)c2)CC1` displayed a Ki at Coagulation factor XI of 6160 nM. Still for that read-out and setting: then `NC[C@H]1CC[C@H](C(=O)N[C@@H](Cc2ccccc2)c2nc(-c3ccccc3)c(Cl)[nH]2)CC1`, with 12 nM. For the compound `NC[C@H]1CC[C@H](C(=O)NC(Cc2ccccc2)c2ccnc(-c3ccccc3)c2)CC1` (mixture of isomers), the Ki on Coagulation factor XI was 320 nM.
